Converted amounts (≈) assume the structure as drawn.
Key:
Type in all cases: functional
Staphylococcus aureus [1] = assay: Antibacterial activity against high-level methicillin-resistant Staphylococcus aureus SR-17164 harboring inactive lytH gene and active llm gene after 24 hrs by serial twofold dilution method; conditions: SR17164, 24 h
How it was run: (§1)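 Agar dilution MIC: tryptic soy agar plates carried serial twofold dilutions of antibiotic. Overnight tryptic soy broth cultures were diluted to about 10⁶ CFU/ml, and 1 μl of each suspension was spotted onto the plates. Plates were incubated 24 h at 37°C, then MICs were scored.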

Staphylococcus aureus [2] = assay: Antibacterial activity against high-level methicillin-resistant Staphylococcus aureus SRM551 harboring active lytH and llm gene after 24 hrs by serial twofold dilution method; conditions: SRM551, 24 h; how it was run: as §1
Staphylococcus aureus [3] = assay: Antibacterial activity against high-level methicillin-resistant Staphylococcus aureus SR-17164 harboring lytH::IS1182 gene after 24 hrs by serial twofold dilution method; conditions: SR17164, 24 h; how it was run: as §1
Staphylococcus aureus [4] = assay: Antibacterial activity against high-level methicillin-resistant Staphylococcus aureus SRM1648 with deltarel-lytH region after 24 hrs by serial twofold dilution method; conditions: SRM1648, 24 h; how it was run: as §1
Staphylococcus aureus [5] = assay: Antibacterial activity against high-level methicillin-resistant Staphylococcus aureus SRM1648 harboring inactive lytH gene and active llm gene after 24 hrs by serial twofold dilution method; conditions: SRM1648, 24 h; how it was run: as §1
Staphylococcus aureus [6] = assay: Antibacterial activity against high-level methicillin-resistant Staphylococcus aureus SRM1825 harboring inactive lytH and inactive llm gene after 24 hrs by serial twofold dilution method; conditions: SRM1825, 24 h; how it was run: as §1
Staphylococcus aureus [7] = assay: Antibacterial activity against high-level methicillin-resistant Staphylococcus aureus SRM1816 harboring inactive lytH and inactive llm gene after 24 hrs by serial twofold dilution method; conditions: SRM1816, 24 h; how it was run: as §1
Staphylococcus aureus [8] = assay: Antibacterial activity against high-level methicillin-resistant Staphylococcus aureus SRM1832 harboring inactive lytH and inactive llm gene after 24 hrs by serial twofold dilution method; conditions: SRM1832, 24 h; how it was run: as §1
Staphylococcus aureus [9] = assay: Antibacterial activity against high-level methicillin-resistant Staphylococcus aureus SRM563 harboring active lytH gene and inactive llm gene after 24 hrs by serial twofold dilution method; conditions: SRM563, 24 h; how it was run: as §1
Staphylococcus aureus [10] = assay: Antibacterial activity against low-level methicillin-resistant Staphylococcus aureus SR-17238 after 24 hrs by serial twofold dilution method; conditions: SR17238, 24 h; how it was run: as §1
Staphylococcus aureus [11] = assay: Antibacterial activity against high-level methicillin-resistant Staphylococcus aureus SR-17164 harboring intact lytH gene after 24 hrs by serial twofold dilution method; conditions: SR17164, 24 h; how it was run: as §1
Staphylococcus aureus [12] = assay: Antibacterial activity against high-level methicillin-resistant Staphylococcus aureus SR-17164 with lytH gene inactivated by insertion sequence IS1182 measured after 24 hrs by serial twofold dilution method; conditions: SR17164, 24 h; how it was run: as §1
Staphylococcus aureus [13] = assay: Antibacterial activity against high-level methicillin-resistant Staphylococcus aureus SRM1663 harboring inactive lytH gene and active llm gene after 24 hrs by serial twofold dilution method; conditions: SRM1663, 24 h; how it was run: as §1
Staphylococcus aureus [14] = assay: Antibacterial activity against methicillin-resistant Staphylococcus aureus SRM2148 containing pSR108 harboring deletion in rel-lytH region after 24 hrs by serial twofold dilution method; conditions: SRM2148, 24 h
Staphylococcus aureus [15] = assay: Antibacterial activity against low-level methicillin-resistant Staphylococcus aureus SR-20280 after 24 hrs by serial twofold dilution method; conditions: SR20280, 24 h; how it was run: as §1
Staphylococcus aureus [16] = assay: Antibacterial activity against low-level methicillin-resistant Staphylococcus aureus SR-20202 after 24 hrs by serial twofold dilution method; conditions: SR20202, 24 h; how it was run: as §1
Staphylococcus aureus [17] = assay: Antibacterial activity against methicillin-resistant Staphylococcus aureus SRM1664 containing pSR100 harboring deletion in rel-lytH region after 24 hrs by serial twofold dilution method; conditions: SRM1664, 24 h
Staphylococcus aureus [18] = assay: Antibacterial activity against low-level methicillin-resistant Staphylococcus aureus SR-20137 after 24 hrs by serial twofold dilution method; conditions: SR20137, 24 h; how it was run: as §1
Staphylococcus aureus [19] = assay: Antibacterial activity against methicillin-resistant Staphylococcus aureus SRM2150 containing pSR108 harboring deletion in rel-lytH region after 24 hrs by serial twofold dilution method; conditions: SRM2150, 24 h
Staphylococcus aureus [20] = assay: Antibacterial activity against methicillin-resistant Staphylococcus aureus SRM1665 containing pSR108 harboring deletion in rel-lytH region after 24 hrs by serial twofold dilution method; conditions: SRM1665, 24 h
Staphylococcus aureus [21] = assay: Antibacterial activity against low-level methicillin-resistant Staphylococcus aureus SR-20118 after 24 hrs by serial twofold dilution method; conditions: SR20118, 24 h; how it was run: as §1
Staphylococcus aureus [22] = assay: Antibacterial activity against methicillin-resistant Staphylococcus aureus SRM2149 containing pSR108 harboring deletion in rel-lytH region after 24 hrs by serial twofold dilution method; conditions: SRM2149, 24 h
Staphylococcus aureus [23] = assay: Antibacterial activity against methicillin-resistant Staphylococcus aureus SRM2151 containing pSR108 harboring deletion in rel-lytH region after 24 hrs by serial twofold dilution method; conditions: SRM2151, 24 h

SMILES	MIC (Staphylococcus aureus [1])	MIC (Staphylococcus aureus [2])	MIC (Staphylococcus aureus [3])	MIC (Staphylococcus aureus [4])	MIC (Staphylococcus aureus [5])	MIC (Staphylococcus aureus [6])	MIC (Staphylococcus aureus [7])	MIC (Staphylococcus aureus [8])	MIC (Staphylococcus aureus [9])	MIC (Staphylococcus aureus [10])	MIC (Staphylococcus aureus [11])	MIC (Staphylococcus aureus [12])	MIC (Staphylococcus aureus [13])	further results
C[C@@H](O)[C@H]1C(=O)N2C(C(=O)O)=C(SCCNC=N)C[C@H]12 [IMIPENEM ANHYDROUS]	100 µg/mL (≈ 334 µM)	50 µg/mL (≈ 167 µM)	100 µg/mL (≈ 334 µM)	50 µg/mL (≈ 167 µM)	100 µg/mL (≈ 334 µM)	50 µg/mL (≈ 167 µM)	25 µg/mL (≈ 83.5 µM)	50 µg/mL (≈ 167 µM)	0.39 µg/mL (≈ 1.3 µM)	≤ 0.1 µg/mL	50 µg/mL (≈ 167 µM)	100 µg/mL (≈ 334 µM)	100 µg/mL (≈ 334 µM)	
Cc1nnc(SCC2=C(C(=O)O)N3C(=O)[C@@H](NC(=O)Cn4cnnn4)[C@H]3SC2)s1 [CEFAZOLIN]	400 µg/mL (≈ 880 µM)	200 µg/mL (≈ 440 µM)			400 µg/mL (≈ 880 µM)	200 µg/mL (≈ 440 µM)	100 µg/mL (≈ 220 µM)	200 µg/mL (≈ 440 µM)	12.5 µg/mL (≈ 27.5 µM)				400 µg/mL (≈ 880 µM)	
COc1cccc(OC)c1C(=O)N[C@@H]1C(=O)N2[C@@H]1SC(C)(C)[C@@H]2C(=O)O [METHICILLIN]	1600 µg/mL (≈ 4210 µM)	800 µg/mL (≈ 2100 µM)	1600 µg/mL (≈ 4210 µM)	1600 µg/mL (≈ 4210 µM)	1600 µg/mL (≈ 4210 µM)	400 µg/mL (≈ 1050 µM)	100 µg/mL (≈ 263 µM)	800 µg/mL (≈ 2100 µM)	12.5 µg/mL (≈ 32.9 µM)	6.3 µg/mL (≈ 16.6 µM)	800 µg/mL (≈ 2100 µM)	1600 µg/mL (≈ 4210 µM)	1600 µg/mL (≈ 4210 µM)	MIC (Staphylococcus aureus [14]): 12.5 µg/mL (≈ 32.9 µM); MIC (Staphylococcus aureus [15]): 6.3 µg/mL (≈ 16.6 µM); MIC (Staphylococcus aureus [16]): 25 µg/mL (≈ 65.7 µM); MIC (Staphylococcus aureus [17]): 6.3 µg/mL (≈ 16.6 µM); MIC (Staphylococcus aureus [18]): 12.5 µg/mL (≈ 32.9 µM); MIC (Staphylococcus aureus [19]): 50 µg/mL (≈ 131 µM); MIC (Staphylococcus aureus [20]): 25 µg/mL (≈ 65.7 µM); MIC (Staphylococcus aureus [21]): 12.5 µg/mL (≈ 32.9 µM); MIC (Staphylococcus aureus [22]): 25 µg/mL (≈ 65.7 µM); MIC (Staphylococcus aureus [23]): 6.3 µg/mL (≈ 16.6 µM)

From ChEMBL document CHEMBL1153561, “Staphylococcus aureus clinical isolate with high-level methicillin resistance with an lytH mutation caused by IS1182 insertion” (2008)
